{"source": "paper PMC8248332", "about": "(Chembiochem, 2021)", "key": {"[1]": {"target": "T1, 14‐3‐3σ (Homo sapiens, UniProt P31947)", "T1 sequence (P31947 1-248)": "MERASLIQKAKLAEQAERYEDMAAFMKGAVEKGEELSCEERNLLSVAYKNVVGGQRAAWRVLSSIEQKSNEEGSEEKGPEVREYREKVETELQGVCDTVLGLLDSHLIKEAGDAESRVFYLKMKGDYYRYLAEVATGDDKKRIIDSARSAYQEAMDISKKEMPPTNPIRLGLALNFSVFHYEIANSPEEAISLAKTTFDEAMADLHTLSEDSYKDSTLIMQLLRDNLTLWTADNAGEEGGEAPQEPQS", "assay": "Isothermal titration calorimetry", "type": "binding", "details": "dissolved CRaf (1 mM) into 14‐3‐3σ (50 μM), HEPES 25 mM pH 7.4, 25 °C", "summary_of_the_method": "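14-3-3σ purified by size-exclusion chromatography (20 mM Tris-HCl pH 7.5, 150 mM NaCl, 2 mM DTT), then dialysed into 25 mM HEPES pH 7.4. Cell held 300 μL protein. First injection 0.4 μL, mixing time 0.8 s, 180 s between injections. Enthalpy per injection versus peptide:protein molar ratio fitted sigmoidally; inflection point gives N, slope there gives KD.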"}, "[2]": {"target": "14‐3‐3ζ", "details": "CRaf and the isomer 14‐3‐3ζ; Molzan et al.; cited from earlier work"}}, "note": "Square brackets hold non-standard residues; d marks the D form. Peptide text beside a SMILES is read from it. pS = N[C@@H](COP(=O)(O)O)C(=O)O", "data": [{"smiles": "CC(C)C[C@H](NC(=O)[C@H](CO)NC(=O)CNC(=O)[C@H](CCC(=O)O)NC(=O)[C@H](CO)NC(=O)[C@H](CS)NC(=O)[C@@H]1CCCN1C(=O)[C@H](CO)NC(=O)[C@H](CO)NC(=O)[C@@H](NC(=O)[C@H](CC(N)=O)NC(=O)[C@H](Cc1ccccc1)NC(=O)[C@@H](NC(=O)[C@H](Cc1ccccc1)NC(=O)[C@H](C)NC(=O)[C@H](Cc1c[nH]cn1)NC(=O)[C@@H]1CCCN1C(=O)[C@@H](NC(=O)[C@H](COP(=O)(O)O)NC(=O)[C@H](Cc1ccc(O)cc1)NC(=O)[C@H](CCCNC(=N)N)NC(=O)[C@H](Cc1c[nH]cn1)NC(=O)[C@@H](N)CCC(N)=O)[C@@H](C)O)[C@@H](C)O)[C@@H](C)O)C(=O)N[C@@H](CO)C(=O)N[C@@H](CCC(N)=O)C(=O)N[C@@H](CCCNC(=N)N)C(=O)N[C@@H](CCC(N)=O)C(=O)N[C@@H](CCCNC(=N)N)C(=O)N[C@@H](CO)C(=O)N[C@H](C(=O)N[C@@H](COP(=O)(O)O)C(=O)N[C@H](C(=O)N1CCC[C@H]1C(=O)N[C@@H](CC(N)=O)C(=O)N[C@H](C(=O)N[C@@H](Cc1c[nH]cn1)C(N)=O)C(C)C)[C@@H](C)O)[C@@H](C)O", "note": "[CRaf] (H-QHRY[pS]TPHAFTFNTSSPCSEGSLSQRQRST[pS]TPNVH-NH2)", "values": [{"measurement": "binding ratio from ITC (peptide/protein), N", "setting": "[1]", "result": "0.84±0.01"}, {"measurement": "Kd", "setting": "[2]", "result": 80, "unit": "nM"}]}]}
